These results are taken from ChEMBL document CHEMBL3580541, “Mebamamides A and B, Cyclic Lipopeptides Isolated from the Green Alga Derbesia marina” (J Nat Prod, 2015).

Experiment [1] has as its system HeLa. Put plainly: Cytotoxicity against human HeLa cells after 72 hrs by Trypan blue dye exclusion assay. The format is functional, cell-based. As to conditions: in the assay text read “MTT assay” for “Trypan blue dye exclusion assay”. The procedure, abridged:
(§1)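 MTT read-out of proliferation. HeLa cells were grown in supplemented DMEM with 10% heat-inactivated FBS, seeded at 2 × 10^4 cells/well and cultured overnight. HL60 cells were grown in supplemented RPMI with 10% FBS and seeded at 1 × 10^5 cells/well. Compounds were added at 0.1−100 μM and incubated 72 h at 37 °C, 5% CO2.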
Background: Formazan colour is commonly taken as a measure of viable cells.

Experiment [2] has as its system HL-60. Kind of experiment: Induction of cell adhesion in human HL60 cells at 100 uM measured upto 72 hrs by hemocytometry. Format: functional, cell-based. In a few lines: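 HL60 cells were seeded at 1 × 10^5 cells/well in 200 μL medium and given 100 μM compound; TPA at 16 nM served as comparator. Both fractions were counted by hemocytometer. Means ± SD of quadruplicate determinations.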

In experiment [3] the test system is HL-60. Put plainly: Cytotoxicity against human HL60 cells after 72 hrs by Trypan blue dye exclusion assay. Format: functional, cell-based. As to conditions: HL-60, 72 h, in the assay text read “MTT assay” for “Trypan blue dye exclusion assay”. In a few lines: as §1
Experiment [4] has as its system HL-60. Kind of experiment: Induction of human HL60 cell phagocytotic activity at 100 uM after 48 hrs by trypan based fluorescent microscopy. The format is functional. The procedure, abridged:
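Phagocytosis was run with a commercial kit. HL60 cells were seeded at 2 × 10^4 cells/well in 200 μL medium, given 20 μL FITC-conjugated latex bead suspension plus 100 μM compound or 16 nM TPA, incubated 48 h and examined by fluorescence microscopy.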

The subject of experiment [5] is HL-60. Kind of experiment: Induction of human HL60 cell differentiation into macrophages at 100 uM after 72 hrs by May-Giemsa staining based microscopy. Format: functional. In a few lines:
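Differentiation was judged by morphology. HL60 cells were seeded at 2 × 10^4 cells/well in 200 μL medium, treated 72 h with 100 μM compound or 16 nM TPA, washed once in PBS, stained with May−Giemsa and examined by light microscopy.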

The subject of experiment [6] is HL-60. Kind of experiment: Cytotoxicity against human HL60 cells at 100 uM after 72 hrs by Trypan blue dye exclusion assay. The format is functional, cell-based. The procedure, abridged: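 HL60 cells were seeded at 1 × 10^5 cells/well in 24-well plates and exposed to 100 μM compound for 72 h. They were then stained with 0.8 mg/mL trypan blue. Viability was determined by counting stained (dead) cells.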

Experiment [7] has as its system HeLa. Put plainly: Cytotoxicity against human HeLa cells at 100 uM after 72 hrs by Trypan blue dye exclusion assay. The format is functional, cell-based. As to conditions: in the assay text read “MTT assay” for “Trypan blue dye exclusion assay”. The procedure, abridged:
as §1

Experiment [8] has as its system HL-60. Kind of experiment: Induction of human HL60 cell differentiation into macrophages at 16 nM after 72 hrs by May-Giemsa staining based microscopy. The format is functional. The procedure, abridged:
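HL60 cells were grown in RPMI with 10% heat-inactivated FBS, penicillin/streptomycin, amphotericin and L-glutamine at 37 °C in 5% CO2. They were seeded at 2 × 10^4 cells/well and treated for 72 h. Cells were washed once in PBS, stained with May–Giemsa, and examined by light microscopy for macrophage-like morphology.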

In experiment [9] the test system is HL-60. Put plainly: Induction of human HL60 cell phagocytotic activity at 16 nM after 48 hrs by trypan based fluorescent microscopy. The format is functional. The procedure, abridged:
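HL60 cells were seeded at 2 × 10^4 cells/well. FITC-conjugated latex beads and agent were added together, with TPA at 16 nM as the reference, and cells were incubated for 48 h. Uptake was assessed by fluorescence microscopy using a commercial phagocytosis kit run per the manufacturer's protocol.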

As a reminder, the IC50 is the concentration at which inhibition is half-maximal. Lower therefore signals higher potency.

The source made the active and inactive calls. The rule behind the calls is not given here.

Take `CC(=O)O[C@@H](CCCC[C@@H](O)CC(=O)N[C@H](CO)C(=O)N[C@@H](CC(C)C)C(=O)N1CCC[C@H]1C(=O)N[C@H](C)C(=O)N[C@@H]1C(=O)N[C@H](Cc2ccccc2)C(=O)N2CCC[C@H]2C(=O)N[C@H](CC(C)C)C(=O)N[C@@H](C(C)C)C(=O)O[C@@H]1C)C(C)C`: the 50% inhibitory concentration (IC50) in the experiment on HeLa [1] was determined as 48 µM; in the experiment on HL-60 [3] it was 19 µM. For the same compound, the result in the experiment with HL-60 [2] was inactive.

Consider `CC(C)C[C@H](NC(=O)[C@@H](CO)NC(=O)C[C@H](O)CCCC[C@H](O)C(C)C)C(=O)N1CCC[C@H]1C(=O)N[C@H](C)C(=O)N[C@@H]1C(=O)N[C@H](Cc2ccccc2)C(=O)N2CCC[C@H]2C(=O)N[C@H](CC(C)C)C(=O)N[C@@H](C(C)C)C(=O)O[C@@H]1C`, for which the outcome in the experiment with HL-60 [4], with HL-60 [5] and in the experiment on HL-60 [2] was Active. The “growth inhibition (GI)” value in the experiment on HL-60 [6] and in the experiment with HeLa [7] was “inactive” throughout.

With `CCCCCCCCCCCCCC(=O)O[C@@H]1[C@@H](C)[C@@]2(O)[C@@H](C=C(CO)C[C@]3(O)C(=O)C(C)=C[C@@H]23)[C@@H]2C(C)(C)[C@]12OC(C)=O`, the outcome with HL-60 [8] and with HL-60 [9] was Active.
